# Screening data as filed in PubChem.
# This is one part of a sample in which hits are shown more often than they occur.
# E coli WT exp: blocks growth of wild type E. coli BW25113; OD600 absorbance; growth inhibition, % at 100 µM; actives 0.15% (n = 98,000); AID 710;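 active = growth inhibition above about 50% at one test dose, limit read from the data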;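 also: growth measured after 20 h incubation at 37 °C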
# Ecoli tolC: E. coli tolC mutant growth inhibition. AID 573. actives 2.2% (n = 65,000). E. coli BW25113 tolC mutant growth, OD615. growth inhibition, % at 10 µM (by protocol);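 active = growth inhibition at or above a cutoff equal to the mean over every tested compound plus 3 SD, cut at about 60% in these data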;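 also: growth measured after 20 h incubation at 37 °C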
#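 Test system – E. coli BW25113 ΔtolC::kan, tolC deletion mutant strain · Detection – OD at 615 nm · Buffer or medium – LB with kanamycin 50 µg/mL · Times – 20 h compound exposure of bacteria at 37 °C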
# Phagocyt inh: macrophage phagocytosis inhibition; actives 0.07% (n = 110,000); inhibition, % at 5 µM; AID 1029; J774A.1 macrophage IgG-bead phagocytosis, imaging;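 active = inhibition above the mean of the plate negative controls plus 5 SD, cut at about 13% in these data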;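 also: phagocytic index as fraction of beads internalized from green versus red external bead signal; plate controls were DMSO negative control for no effect and cytochalasin-D positive control for full effect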
# Mac1 fbg inh: blocks human CD11b/CD18 adhesion to fibrinogen; inhibition, % at 10 µM; P05107+P11215; K562 CD11b/CD18 adhesion to fibrinogen, ATPlite luminescence; Mn2+ added to activate the integrin; actives 0.54% (n = 93,000);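 active = primary inhibition of 50% or more at 10 µM, then 40% or more on retest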
# Target sequence (P05107 whole entry, looked up, other chains not shown): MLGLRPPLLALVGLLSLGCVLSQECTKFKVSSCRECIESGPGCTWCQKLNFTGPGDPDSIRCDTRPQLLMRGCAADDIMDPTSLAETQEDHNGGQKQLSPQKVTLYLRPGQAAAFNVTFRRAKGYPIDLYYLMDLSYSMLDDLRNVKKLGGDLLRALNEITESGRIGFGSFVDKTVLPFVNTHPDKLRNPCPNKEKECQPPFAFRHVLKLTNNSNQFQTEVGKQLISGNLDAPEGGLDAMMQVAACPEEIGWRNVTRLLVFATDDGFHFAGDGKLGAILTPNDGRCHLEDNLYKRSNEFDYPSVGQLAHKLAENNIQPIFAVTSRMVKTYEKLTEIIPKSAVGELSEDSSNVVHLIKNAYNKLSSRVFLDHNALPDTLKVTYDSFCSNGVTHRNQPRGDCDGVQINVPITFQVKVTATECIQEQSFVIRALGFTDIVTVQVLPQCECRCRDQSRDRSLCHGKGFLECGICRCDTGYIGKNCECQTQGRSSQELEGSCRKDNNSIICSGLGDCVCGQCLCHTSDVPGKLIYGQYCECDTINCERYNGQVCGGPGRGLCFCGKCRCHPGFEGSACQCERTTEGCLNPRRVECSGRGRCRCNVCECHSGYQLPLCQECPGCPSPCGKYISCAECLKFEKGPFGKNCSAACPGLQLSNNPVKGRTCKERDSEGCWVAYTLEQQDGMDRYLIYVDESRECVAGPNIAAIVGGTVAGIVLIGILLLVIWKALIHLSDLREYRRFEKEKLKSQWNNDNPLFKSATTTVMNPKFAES
# CD11b adhes enh: CD11b/CD18-fibrinogen binding enhancement; P05107+P11215; K562 CD11b/CD18 adhesion to fibrinogen, ATPlite luminescence; activation, % at 10 µM; actives 0.07% (n = 93,000);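 active = 10 µM primary screen giving 50% or more activity, confirmed by 40% or more on retest at that dose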
# Starred values were filed as active, the others as inactive; x = not tested or not shown; [ ] = remark or other dose.
SMILES,E coli WT exp,Ecoli tolC,Phagocyt inh,Mac1 fbg inh,CD11b adhes enh
O=C(NCCO)c1ccccc1O,2,x,4,-4,7
Cc1cc(C)nc(N=Nc2c(O)n(Cc3ccc(Cl)cc3)c3ccccc23)n1,x,x,-15,x,x
COc1ccc(CN(C(=O)CN2C(=O)COc3ccccc32)C2CCCC2)c(OC)c1,-5,71*,0,-16,-2
CC1CCc2c(C(=O)Oc3cccc(-n4cnnn4)c3)csc2C1 (centres undefined),-19,69*,0,6,-4
CC1=CC(C)(C)N2C(=O)C3(SCC(=O)N3c3ccc(O)cc3)c3cc(C)cc1c32 (centres undefined),4,87*,-1,x,x
O=C(NCCNC(=O)c1cccs1)c1ccco1,3,-18,0,-39,0
Cc1cc(S(=O)(=O)N2CCN(c3ccccc3C)CC2)ccc1F,-14,64*,0,14,-3
CCOC(=O)c1cn(CC)c2cc(N3CCSCC3)c(F)cc2c1=O,32,100*,8,-9,-7
COc1ccc(N(C)S(=O)(=O)c2cccc3cccnc23)c(OC)c1,7,-1,2,-2,54*
Brc1cc(Br)c2ncnc(N3CCCCC3)c2c1,11,100*,0,-7,-2
COc1ccc(S(=O)(=O)Nc2ccc(NC(C)=O)cc2)cc1,6,x,x,0,-2
CCCN(CCC)CCNS(=O)(=O)c1ccc2c(c1)CCN2C(=O)C1CCC1,3,x,0,-20,1
CC(C)C1Cc2c(sc3[nH]c(=S)n(Cc4ccccc4)c(=O)c23)CO1 (centres undefined),0,x,0,53*,-6
O=C(CNC(=O)c1ccc(S(=O)(=O)N2CCCC2)cc1)N/N=C/c1ccc(Cl)cc1Cl,x,x,-8,x,x
O=C1CN(C(=O)c2ccc(Br)o2)C(c2ccccc2)c2cc(Cl)ccc2N1 (centres undefined),-6,85*,2,10,-3
C/C(=N/Nc1ccc(C(=O)O)cc1)c1ccc(O)c(O)c1O,x,x,-9,x,x
O=C(NCCN1C(=O)S/C(=C\c2ccccc2)C1=O)c1cc(S(=O)(=O)N2CCOCC2)c(Cl)cc1Cl,x,x,-5,7,56
CCOC(=O)c1cc(C)n(S(=O)(=O)c2ccc(C)cc2)c1C,13,66*,0,32,-4
NC(=O)c1c(NC(=O)CSc2nnc(Cc3ccccc3)n2Cc2ccco2)sc2c1CCC2,-3,34,0,-16,-3
Cc1nn(Cc2ccc(Cl)cc2)c(C)c1NC(=O)c1noc2c1CCCCC2,10,84*,-1,21,3
Cc1[nH]c(=S)sc1Cc1ccc(F)cc1,x,x,-8,x,x
COC(=O)Nc1cc(C(F)(F)F)ccc1N1CCN(c2ccccc2)CC1,-3,-9,90*,10,-6
CC(=O)Nc1ccc2c(c1)OCCO2,-2,x,x,x,x
O=S(=O)(Nc1cc(C(F)(F)F)ccc1N1CCOCC1)c1ccc2ccccc2c1,x,x,-2,x,x
Cc1ccc(N2C(=O)CSC23C(=O)Nc2ccccc23)cc1 (centres undefined),6,15,1,6,3
SMILES,E coli WT exp,Ecoli tolC,Phagocyt inh,Mac1 fbg inh,CD11b adhes enh
COC(=O)c1c(-c2ccc(C)cc2)csc1NC(=O)Cc1ccc(OC)c(OC)c1,-2,x,-3,54*,-4
CC(=O)Nc1cccc(NC(=O)CSc2ncc(-c3ccc(Cl)cc3)n2Cc2ccco2)c1,-8,94*,0,73,-6
CC(=O)NC(Cc1ccccc1)C(=O)OCC(=O)c1ccc(F)cc1 (centres undefined),x,x,1,x,x
Cc1ccc(C)c(SCC(=O)Nc2nnc(-c3ccccc3)o2)c1,-7,100*,0,-37,-3
Cc1onc(-c2ccccc2Cl)c1C(=O)Nc1nnc(-c2cccc([N+](=O)[O-])c2)s1,-3,x,2,90*,-6
CCOc1ccc(-n2c(-c3ccc(OC)cc3)c[n+]3c2CCCCC3)cc1,x,x,9,100*,-7
CN(CCO)c1nc(N)c2c(N)nc3c(c2c1C#N)CC(=O)N3C1CCCC1,-1,x,x,x,x
COc1ccc(C(CC(=O)c2ccc(C)cc2)C(C#N)C#N)cc1OC (centres undefined),x,x,-4,x,x
CCOC(=O)Nc1ccc2c(c1)N(C(=O)N1CCN(C)CC1)c1ccccc1S2,5,65*,0,-14,3
Cc1nnc(NC(=O)c2ccc3ccccc3c2)o1,50*,31,-1,-8,-3
Cc1ccc(NC(=O)C2(c3ccccc3)CCOCC2)c([N+](=O)[O-])c1,x,x,-3,x,x
CC[N+](C)(CC)CC(O)COCC1COc2ccccc2O1 (centres undefined),x,x,2,-9,4
CS(=O)(=O)c1nc(-c2ccc(Br)cc2)cc(-c2ccccc2)c1C#N,-8,x,-1,-10,-7
FC(F)(F)c1cc(-c2ccco2)nc(NCc2ccccc2)n1,3,19,x,x,x
CC1CCCN(S(=O)(=O)c2ccc(C(=O)Nc3nnc(-c4ccccc4Cl)o3)cc2)C1 (centres undefined),-9,100*,-1,-24,2
C/C(=N\NS(=O)(=O)c1ccc(Cl)c([N+](=O)[O-])c1)c1cc2ccccc2o1,8,x,-1,97*,-10
O=C(/C=C/c1ccccc1)c1cc(Br)ccc(=O)c1O,37,x,0,88*,-3
CCCOc1ccc(C(=O)NNC(=S)NC(C)=O)cc1,88*,x,x,x,x
ClC(Cl)(c1nnnn1-c1ccccc1)c1nnnn1-c1ccccc1,x,x,-1,x,x
O=C(CCc1nc(-c2ccccc2F)no1)Nc1ccc(Oc2ccccc2)cc1,0,81*,1,66,-6
O=C(c1cc(-c2ccccc2)on1)N1CCN(Cc2ccc3c(c2)OCO3)CC1,-10,66*,-1,-3,1
Cc1nc2c(C(=O)NCc3ccco3)cnn2c(C)c1Cc1ccc(F)cc1Cl,-1,14,-1,-9,-1
COc1cccc(-c2cc(C(=O)Nc3c(C)nn(Cc4ccccc4)c3C)no2)c1,2,31,x,-13,4
O=C(Nc1ccc(Cl)c(Cl)c1)N1CCSC1c1ccco1 (centres undefined),18,100*,-2,12,2
COc1cc(C(=O)N2CCN(c3ncnc4sc(C)c(C)c34)CC2)cc(OC)c1OC,0,13,2,60*,-12
COC(=O)c1ccc(/C=C(\C#N)c2nc3ccccc3s2)cc1,4,x,x,x,x
Cc1cccc(-n2cnc3cc(C(=O)N4CCc5ccccc54)ccc32)c1,x,x,-3,x,x
Clc1ccccc1CSc1nncn1NC/C=C/c1ccccc1,x,x,-10,0,10
O=C(C1CC1)N1CCC(c2nc(-c3ccc(S(=O)(=O)NCC4CCCO4)cc3)no2)CC1 (centres undefined),-8,-6,-1,62*,-3
Cc1c(C(=O)NC2CCCc3ccccc32)oc2ccc(S(=O)(=O)N3CCCC3)cc12 (centres undefined),4,x,-2,-5,-2
